From ChEMBL document CHEMBL1128385, “Three-dimensional quantitative structure-activity relationships of somatostatin analogues. 1. Comparative molecular field analysis of growth hormone release-inhibiting potencies” (J Med Chem, 1995)
Where a SMILES comes first, the peptide text is derived from it. [ ]: non-standard residue; d: D form. Phe(4-Cl) = N[C@@H](Cc1ccc(Cl)cc1)C(=O)O; d2Nal = N[C@H](Cc1ccc2ccccc2c1)C(=O)O

organism: Rattus norvegicus; test: In vitro GH release inhibiting potency on anterior pitutaries from adult male rats, relative to somatostatin; format: functional
Procedure, shortened: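 Rat anterior pituitary cells (adult males, 200-250 g), trypsin/DNase dispersed, plated 2 × 10^5 cells/well, cultured 96 h at 37 °C in serum-supplemented DMEM. After washing, cells were pulsed 3 h at 37 °C with 1 nM GRF(1-29)NH2 ± graded analogue doses in medium 199/1% BSA, quadruplicate wells. Medium GH was measured by double-antibody RIA. Potency relative to somatostatin (=1.0) came from four-point assay (mean of ≥3 experiments) or IC50 comparison.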

| SMILES | GHI |
| --- | --- |
| C[C@H]1C(=O)NC(Cc2ccccc2)C(=O)NCCCCCCC(=O)N[C@@H](Cc2ccccc2)C(=O)NC(Cc2ccccc2)C(=O)N[C@H](Cc2c[nH]c3ccccc23)C(=O)NC(CCCCN)C(=O)N1C (single isomer, unassigned) | 50 |
| CC1NC(=O)[C@H]([C@@H](C)O)NC(=O)C(CCCCN)NC(=O)[C@@H](Cc2c[nH]c3ccccc23)NC(=O)C(Cc2ccccc2)NC(=O)[C@@H]2CCCN2C1=O (single isomer, unassigned; 58) | 16.7 |
| CC(C)[C@@H]1NC(=O)[C@H](CCCCN)NC(=O)[C@@H](Cc2c[nH]c3ccccc23)NC(=O)[C@H](Cc2ccc(O)cc2)NC(=O)[C@@H](NC(=O)[C@H](N)Cc2ccc3ccccc3c2)CSSC[C@@H](C(=O)N[C@H](C(N)=O)[C@@H](C)O)NC1=O | 0.83 |
| CC(C)[C@@H]1NC(=O)[C@H](CCCCN)NC(=O)[C@@H](Cc2c[nH]c3ccccc23)NC(=O)[C@H](Cc2ccc(O)cc2)NC(=O)[C@H](NC(=O)[C@H](N)Cc2ccc3ccccc3c2)CSSC[C@@H](C(=O)N[C@@H](Cc2ccc3ccccc3c2)C(=O)O)NC1=O | 1.12 |
| C[C@@H](O)[C@H](NC(=O)[C@H](Cc1ccccc1)NC(=O)[C@@H](NC(=O)[C@H](CCCCN)NC(=O)[C@@H](Cc1c[nH]c2ccccc12)NC(=O)[C@H](Cc1ccc(O)cc1)NC(=O)[C@H](Cc1ccc(Cl)cc1)NC(=O)[C@H](N)Cc1ccccc1)[C@@H](C)O)C(N)=O (H-[dF][Phe(4-Cl)]Y[dW]KTFT-NH2) | 3.4 |
| C[C@@H](O)[C@H](NC(=O)[C@H](Cc1ccccc1)NC(=O)[C@@H](NC(=O)[C@H](CCCCN)NC(=O)[C@@H](Cc1c[nH]c2ccccc12)NC(=O)[C@H](Cc1ccccc1)NC(=O)[C@H](Cc1ccccc1)NC(=O)[C@H](N)Cc1ccccc1)[C@@H](C)O)C(N)=O (H-[dF]FF[dW]KTFT-NH2) | 77 |
| C[C@@H](O)[C@@H]1NC(=O)C(CCCCN)NC(=O)[C@@H](Cc2c[nH]c3ccccc23)NC(=O)C(Cc2ccccc2)NC(=O)[C@@H]2CCCN2C(=O)C(Cc2ccccc2)NC1=O (single isomer, unassigned) | 0.59 |
| C[C@@H](O)[C@@H]1NC(=O)[C@H](CCCCN)NC(=O)[C@@H](Cc2c[nH]c3ccccc23)NC(=O)[C@H](Cc2ccc(O)cc2)NC(=O)[C@@H](NC(=O)[C@H](N)Cc2ccccc2)CSSC[C@@H](C(=O)N[C@@H](Cc2ccc3ccccc3c2)C(N)=O)NC1=O | 0.05 |
| COc1ccc2[nH]cc(C[C@@H]3NC(=O)[C@H](Cc4ccccc4)NC(=O)[C@H](Cc4ccccc4)NC(=O)CCCCCCNC(=O)[C@H](Cc4ccccc4)NC(=O)[C@H]([C@@H](C)O)NC(=O)[C@H](CCCCN)NC3=O)c2c1 (stereo in doubt) | 50 |
| C[C@@H]1NC(=O)[C@H]([C@@H](C)O)NC(=O)C(CCCCN)NC(=O)[C@@H](Cc2c[nH]c3ccccc23)NC(=O)C(Cc2ccccc2)NC(=O)[C@H]2CCCN2C1=O (single isomer, unassigned) | 166 |
| C[C@@H](O)[C@@H]1NC(=O)[C@H](CCCCN)NC(=O)[C@@H](Cc2c[nH]c3ccccc23)NC(=O)[C@H](Cc2c[nH]c3ccccc23)NC(=O)[C@H](Cc2ccccc2)NC(=O)CCCCCCNC(=O)[C@H](Cc2ccccc2)NC1=O (stereo in doubt) | 16.7 |
| Cc1ccc2[nH]cc(C[C@@H]3NC(=O)[C@H](Cc4ccccc4)NC(=O)[C@H](Cc4ccccc4)NC(=O)CCCCCCNC(=O)[C@H](Cc4ccccc4)NC(=O)[C@H]([C@@H](C)O)NC(=O)[C@H](CCCCN)NC3=O)c2c1 (stereo in doubt) | 14 |
| CC(C)[C@@H]1NC(=O)[C@H](CCCCN)NC(=O)[C@@H](Cc2c[nH]c3ccccc23)NC(=O)[C@H](Cc2ccc(O)cc2)NC(=O)[C@H](NC(=O)[C@H](N)C(c2ccccc2)c2ccccc2)CSSC[C@@H](C(=O)N[C@@H](Cc2ccc3ccccc3c2)C(N)=O)NC1=O | 0.91 |
| CC(C)[C@@H]1NC(=O)[C@H](CCCN)NC(=O)[C@@H](Cc2c[nH]c3ccccc23)NC(=O)[C@H](Cc2ccc(O)cc2)NC(=O)[C@H](NC(=O)[C@H](N)Cc2ccc3ccccc3c2)CSSC[C@@H](C(=O)N[C@@H](Cc2ccc3ccccc3c2)C(N)=O)NC1=O | 4.17 |
| NCCCC[C@@H]1NC(=O)[C@@H](Cc2c[nH]c3ccccc23)NC(=O)[C@H](Cc2ccc(O)cc2)NC(=O)[C@@H](NC(=O)[C@H](N)Cc2ccccc2)CSSC[C@@H](C(=O)N[C@@H](Cc2ccc3ccccc3c2)C(N)=O)NC(=O)[C@H](CO)NC1=O | 0.03 |
| C[C@@H](O)[C@@H]1NC(=O)[C@H](CCCCN)NC(=O)[C@@H](Cc2c[nH]c3ccccc23)NC(=O)[C@H](Cc2ccc(N)cc2)NC(=O)[C@H](Cc2ccccc2)NC(=O)CCCCCCNC(=O)[C@H](Cc2ccccc2)NC1=O (stereo in doubt) | 35 |
| CC1NC(=O)[C@@H]2CCCN2C(=O)C(Cc2ccccc2)NC(=O)[C@H]([C@@H](C)O)NC(=O)C(CCCCN)NC(=O)[C@@H](Cc2c[nH]c3ccccc23)NC1=O (single isomer, unassigned) | 5 |
| C[C@@H](O)[C@H](NC(=O)[C@H](Cc1ccccc1)NC(=O)[C@@H](NC(=O)[C@H](CCCCN)NC(=O)[C@@H](Cc1c[nH]c2ccccc12)NC(=O)[C@H](Cc1ccc(O)cc1)NC(=O)[C@H](Cc1ccc(Cl)cc1)NC(=O)[C@H](N)Cc1ccc2ccccc2c1)[C@@H](C)O)C(N)=O (H-[d2Nal][Phe(4-Cl)]Y[dW]KTFT-NH2) | 17 |
| CC(C)[C@H](NC(=O)[C@H](CCCCN)NC(=O)[C@@H](Cc1c[nH]c2ccccc12)NC(=O)[C@H](Cc1ccc(O)cc1)NC(=O)[C@H](Cc1ccccc1)NC(=O)[C@H](N)Cc1ccccc1)C(=O)N[C@@H](Cc1ccccc1)C(=O)N[C@H](C(N)=O)[C@@H](C)O (H-[dF]FY[dW]KVFT-NH2) | 111 |
